ChEMBL document CHEMBL1165950, “Design and synthesis of new potent anticancer pyrazoles with high FLT3 kinase inhibitory selectivity” (Bioorg Med Chem, 2010)

Experiments:
Type in all cases: functional
HCC 2998 = assay: Cytotoxicity against human HCC2998 cells assessed as cell growth at 10 uM; settings: read-out: Activity
Outline: (§1)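 Single-dose NCI-60 screen at 10 µM. Cells were grown in RPMI 1640 with 5% FBS and 2 mM L-glutamine, then treated for 48 h at 37 °C. Protein was measured by SRB staining with absorbance at 515 nm. Percentage growth was recorded, and inhibition percentage was calculated as 100 minus growth percentage.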

HOP-62 = assay: Cytotoxicity against human HOP62 cells assessed as cell growth at 10 uM; settings: read-out: Activity; outline: as §1
LOX IMVI = assay: Cytotoxicity against human LOXIMVI cells assessed as cell growth at 10 uM; settings: read-out: Activity
Outline: (§2)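 NCI-60 screen: cells grown in RPMI 1640 with 5% FBS and 2 mM L-glutamine, plated at 5000–40,000 cells/well according to doubling time, and preincubated 24 h at 37 °C, 5% CO2. The single 10 µM dose (DMSO stock) was added, then incubated 48 h. Cells were TCA-fixed and stained with 0.4% SRB, read at 515 nm, and growth % calculated against time-zero and control plates.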

SK-MEL-28 = assay: Cytotoxicity against human SK-MEL-28 cells assessed as cell growth at 10 uM; settings: read-out: Activity; outline: as §2
MDA-MB-468 = assay: Cytotoxicity against human MDA-MB-468 cells assessed as cell growth at 10 uM; settings: read-out: Activity; outline: as §2
SNB-19 = assay: Cytotoxicity against human SNB19 cells assessed as cell growth at 10 uM; settings: read-out: Activity; outline: as §2
SR = assay: Cytotoxicity against human SR cells assessed as cell growth at 10 uM; settings: read-out: Activity; outline: as §2
U-251 = assay: Cytotoxicity against human U251 cells assessed as cell growth at 10 uM; settings: read-out: Activity; outline: as §2
OVCAR-3 = assay: Cytotoxicity against human OVCAR-3 cells assessed as cell growth at 10 uM; settings: read-out: Activity; outline: as §2
NCI-H23 = assay: Cytotoxicity against human NCI-H23 cells assessed as cell growth at 10 uM; settings: read-out: Activity; outline: as §2
NCI-H322M = assay: Cytotoxicity against human NCI-H322M cells assessed as cell growth at 10 uM; settings: read-out: Activity; outline: as §2
COLO 205 = assay: Cytotoxicity against human COLO205 cells assessed as cell growth at 10 uM; settings: read-out: Activity; outline: as §1
CAKI-1 = assay: Cytotoxicity against human Caki1 cells assessed as cell growth at 10 uM; settings: read-out: Activity; outline: as §1
ACHN = assay: Cytotoxicity against human ACHN cells assessed as cell growth at 10 uM; settings: read-out: Activity; outline: as §1
OVCAR-8 = assay: Cytotoxicity against human OVCAR8 cells assessed as cell growth at 10 uM; settings: read-out: Activity; outline: as §2
SK-MEL-5 = assay: Cytotoxicity against human SK-MEL-5 cells assessed as cell growth at 10 uM; settings: read-out: Activity; outline: as §2
HT-29 = assay: Cytotoxicity against human HT-29 cells assessed as cell growth at 10 uM; settings: read-out: Activity; outline: as §1
OVCAR-5 = assay: Cytotoxicity against human OVCAR5 cells assessed as cell growth at 10 uM; settings: read-out: Activity; outline: as §2
MOLT-4 = assay: Cytotoxicity against human MOLT4 cells assessed as cell growth at 10 uM; settings: read-out: Activity; outline: as §2
MDA-MB-231 = assay: Cytotoxicity against human MDA-MB-231 cells assessed as cell growth at 10 uM; settings: read-out: Activity; outline: as §2
SNB-75 = assay: Cytotoxicity against human SNB75 cells assessed as cell growth at 10 uM; settings: read-out: Activity; outline: as §2
M14 = assay: Cytotoxicity against human M14 cells assessed as cell growth at 10 uM; settings: read-out: Activity; outline: as §2
NCI-H460 = assay: Cytotoxicity against human NCI-H460 cells assessed as cell growth at 10 uM; settings: read-out: Activity; outline: as §2
MCF7 = assay: Cytotoxicity against human MCF7 cells assessed as cell growth at 10 uM; settings: read-out: Activity; outline: as §2
Malme-3M = assay: Cytotoxicity against human MALME-3M cells assessed as cell growth at 10 uM; settings: read-out: Activity; outline: as §2
UO-31 = assay: Cytotoxicity against human UO31 cells assessed as cell growth at 10 uM; settings: read-out: Activity; outline: as §2
HCT-116 = assay: Cytotoxicity against human HCT116 cells assessed as cell growth at 10 uM; settings: read-out: Activity; outline: as §1
[1] = Cytotoxicity against human Hs 578T cells assessed as cell growth at 10 uM; settings: read-out: Activity; outline: as §1
KM12 = assay: Cytotoxicity against human KM12 cells assessed as cell growth at 10 uM; settings: read-out: Activity; outline: as §2
RXF 393 = assay: Cytotoxicity against human RXF393 cells assessed as cell growth at 10 uM; settings: read-out: Activity; outline: as §2
HL-60(TB) = assay: Cytotoxicity against human HL-60(TB) cells assessed as cell growth at 10 uM; settings: read-out: Activity
Outline: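 NCI 60-cell panel screen at a single concentration of 10 µM. Cells are grown in RPMI 1640 with 5% FBS and 2 mM L-glutamine and read by SRB protein staining at 515 nm. Percent growth is measured relative to time-zero and untreated controls; inhibition % is 100 minus growth %.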

MDA-MB-435 = assay: Cytotoxicity against human MDA-MB-435 cells assessed as cell growth at 10 uM; settings: read-out: Activity; outline: as §2
DU-145 = assay: Cytotoxicity against human DU145 cells assessed as cell growth at 10 uM; settings: read-out: Activity; outline: as §1
SN12C = assay: Cytotoxicity against human SN12C cells assessed as cell growth at 10 uM; settings: read-out: Activity; outline: as §2
786-0 = assay: Cytotoxicity against human 786-0 cells assessed as cell growth at 10 uM; settings: read-out: Activity; outline: as §1
[2] = Cytotoxicity against human […] cells assessed as cell growth at 10 uM; settings: read-out: Activity; outline: as §2
IGROV-1 = assay: Cytotoxicity against human IGROV1 cells assessed as cell growth at 10 uM; settings: read-out: Activity; outline: as §1
OVCAR-4 = assay: Cytotoxicity against human OVCAR4 cells assessed as cell growth at 10 uM; settings: read-out: Activity; outline: as §2
TK-10 = assay: Cytotoxicity against human TK10 cells assessed as cell growth at 10 uM; settings: read-out: Activity; outline: as §2
SK-MEL-2 = assay: Cytotoxicity against human SK-MEL-2 cells assessed as cell growth at 10 uM; settings: read-out: Activity; outline: as §2
UACC-62 = assay: Cytotoxicity against human UACC62 cells assessed as cell growth at 10 uM; settings: read-out: Activity; outline: as §2
A549 = assay: Cytotoxicity against human A549 cells assessed as cell growth at 10 uM; settings: read-out: Activity; outline: as §1
SF-268 = assay: Cytotoxicity against human SF268 cells assessed as cell growth at 10 uM; settings: read-out: Activity; outline: as §2
SW-620 = assay: Cytotoxicity against human SW620 cells assessed as cell growth at 10 uM; settings: read-out: Activity; outline: as §2
EKVX = assay: Cytotoxicity against human EKVX cells assessed as cell growth at 10 uM; settings: read-out: Activity; outline: as §1
SF-295 = assay: Cytotoxicity against human SF295 cells assessed as cell growth at 10 uM; settings: read-out: Activity; outline: as §2
K562 = assay: Cytotoxicity against human K562 cells assessed as cell growth at 10 uM; settings: read-out: Activity; outline: as §1
UACC-257 = assay: Cytotoxicity against human UACC257 cells assessed as cell growth at 10 uM; settings: read-out: Activity; outline: as §2
PC-3 = assay: Cytotoxicity against human PC3 cells assessed as cell growth at 10 uM; settings: read-out: Activity; outline: as §2
NCI/ADR-RES = assay: Cytotoxicity against human NCI/ADR-RES cells assessed as cell growth at 10 uM; settings: read-out: Activity; outline: as §2
HOP-92 = assay: Cytotoxicity against human HOP92 cells assessed as cell growth at 10 uM; settings: read-out: Activity; outline: as §1
[3] = Growth inhibition of human NCI60 cells at 10 uM after 48 hrs by sulforhodamine B assay relative to control; settings: NCI60, 48 h, read-out: GI
Outline: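 Single-dose NCI screen at 10 µM across the 60-line panel, 48 h exposure at 37 °C after a 24 h preincubation. Adherent cells were fixed with cold TCA and stained with 0.4% SRB, and absorbance was read at 515 nm. Inhibition % was taken as 100 minus growth %, and the mean across all lines was reported.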

SK-OV-3 = assay: Cytotoxicity against human SKOV3 cells assessed as cell growth at 10 uM; settings: read-out: Activity; outline: as §2
NCI-H226 = assay: Cytotoxicity against human NCI-H226 cells assessed as cell growth at 10 uM; settings: read-out: Activity; outline: as §2
SF-539 = assay: Cytotoxicity against human SF539 cells assessed as cell growth at 10 uM; settings: read-out: Activity; outline: as §2
BT-549 = assay: Cytotoxicity against human BT549 cells assessed as cell growth at 10 uM; settings: read-out: Activity; outline: as §1
CCRF-CEM = assay: Cytotoxicity against human CCRF-CEM cells assessed as cell growth at 10 uM; settings: read-out: Activity; outline: as §1
HCT-15 = assay: Cytotoxicity against human HCT15 cells assessed as cell growth at 10 uM; settings: read-out: Activity; outline: as §1
A498 = assay: Cytotoxicity against human A498 cells assessed as cell growth at 10 uM; settings: read-out: Activity; outline: as §1
NCI-H522 = assay: Cytotoxicity against human NCI-H522 cells assessed as cell growth at 10 uM; settings: read-out: Activity; outline: as §2
T47D = assay: Cytotoxicity against human T47D cells assessed as cell growth at 10 uM; settings: read-out: Activity; outline: as §2

## COc1cc(C)cc(-c2nn(CC#N)cc2-c2ccnc(-c3ccc(C(C)=O)cc3)c2)c1
HCC 2998
  growth at 10 µM: 76.8%
HOP-62
  growth at 10 µM: 94.4%
LOX IMVI
  growth at 10 µM: 78.1%
SK-MEL-28
  growth at 10 µM: 75.4%
MDA-MB-468
  growth at 10 µM: 11.3%
SNB-19
  growth at 10 µM: 92.2%
SR
  growth at 10 µM: 78.4%
U-251
  growth at 10 µM: 91.8%
OVCAR-3
  growth at 10 µM: 108%
NCI-H23
  growth at 10 µM: 78.9%
NCI-H322M
  growth at 10 µM: 102%
COLO 205
  growth at 10 µM: 66.8%
CAKI-1
  growth at 10 µM: 87.2%
ACHN
  growth at 10 µM: 73.8%
OVCAR-8
  growth at 10 µM: 80.6%
SK-MEL-5
  growth at 10 µM: 39.7%
HT-29
  growth at 10 µM: 79%
OVCAR-5
  growth at 10 µM: 108%
MOLT-4
  growth at 10 µM: 75.8%
MDA-MB-231
  growth at 10 µM: 73.8%
SNB-75
  growth at 10 µM: 46.4%
M14
  growth at 10 µM: 103%
NCI-H460
  growth at 10 µM: 106%
MCF7
  growth at 10 µM: 27.6%
Malme-3M
  growth at 10 µM: 139%
UO-31
  growth at 10 µM: 79.1%
HCT-116
  growth at 10 µM: 76.6%
[1]
  growth at 10 µM: 83.8%
KM12
  growth at 10 µM: 87.9%
RXF 393
  growth at 10 µM: 78.9%
HL-60(TB)
  growth at 10 µM: 98.3%
MDA-MB-435
  growth at 10 µM: 70%
DU-145
  growth at 10 µM: 113%
SN12C
  growth at 10 µM: 83.6%
786-0
  growth at 10 µM: 93.9%
[2]
  growth at 10 µM: 82.9%
IGROV-1
  growth at 10 µM: 101%
OVCAR-4
  growth at 10 µM: 58.6%
TK-10
  growth at 10 µM: 95.2%
SK-MEL-2
  growth at 10 µM: 89.1%
UACC-62
  growth at 10 µM: 64.6%
A549
  growth at 10 µM: 67.1%
SF-268
  growth at 10 µM: 110%
SW-620
  growth at 10 µM: 94.7%
EKVX
  growth at 10 µM: 104%
SF-295
  growth at 10 µM: 103%
K562
  growth at 10 µM: 70.6%
UACC-257
  growth at 10 µM: 82.7%
PC-3
  growth at 10 µM: 82.9%
NCI/ADR-RES
  growth at 10 µM: 73.8%
HOP-92
  growth at 10 µM: 81.7%
[3]
  inhibition of growth at 10 µM: 18.2%
SK-OV-3
  growth at 10 µM: 89%
NCI-H226
  growth at 10 µM: 78.3%
SF-539
  growth at 10 µM: 81.9%
BT-549
  growth at 10 µM: 93.5%
CCRF-CEM
  growth at 10 µM: 92.6%
HCT-15
  growth at 10 µM: 68.7%
A498
  growth at 10 µM: 93%
NCI-H522
  growth at 10 µM: 66.6%
T47D
  growth at 10 µM: 33.5%
